Screens as filed in PubChem BioAssay.
PGC1a Ac signal: raises PGC1a acetylation signal in U2OS cells; U2OS PGC1a acetylation AlphaScreen, overnight; activation, % at 15.6 µM; actives 0.21% (n = 350,000); AID 651723;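 active = every replicate reaching activation of at least 50%, whatever the mean replicate activation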;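 note: hits raise the AlphaScreen acetylation signal above neutral controls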
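System: flag-PGC1a/GCN5 U2OS cells / Input: 7000 cells/well / Compound: single test concentration per compound / Incubation: overnight compound treatment, 37 °C / Technique: AlphaScreen on lysates with anti-acetyl-lysine antibody, acceptor and donor beads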
Active calls of the source: *. Only a sample is shown.

SMILES	PGC1a Ac signal
C[C@H]1CN([C@@H](C)CO)C(=O)c2cc(/C=C/c3ccccc3)cnc2O[C@H]1CN(C)C(=O)CN(C)C	-53
CN(C[C@H]1N[C@@H](CO)[C@@H]1c1ccc(C2=CCCC2)cc1)C(=O)c1cccc(F)c1	-76
CN1OC(COC(=O)c2ccccc2)CC1c1ccccc1 (centres undefined)	-49
S=c1sc2c(Cl)ncnc2n1-c1ccccc1	-64
COCCNC(=O)CCc1c(C)nc2c(c(C)nn2-c2ccc(C)c(C)c2)c1C	-78
C[C@H]1CN([C@@H](C)CO)C(=O)c2cc(C#CC(C)(C)O)cnc2O[C@@H]1CN(C)C(=O)C1CCC1	-101
CC(C)C(=O)Nc1cccc(NC(=S)NC(=O)c2ccc([N+](=O)[O-])cc2)c1	-48
O=C(O)c1cc(N2CCCCC2)ccn1	-48
COc1cc(-c2cnc3c(NC=O)cc(-c4ccccc4)cn23)cc(OC)c1OC	105*
CC(C)c1ccc(/C=N/n2nnnc2Nc2ccccc2)cc1	-46
C[C@H]1CN([C@@H](C)CO)S(=O)(=O)c2ccc(C#CC3CCCCC3)cc2O[C@@H]1CN(C)Cc1cccnc1	-64
CCOc1ccc(-c2[nH]ncc2-c2ccc(OC)c(OC)c2)c(O)c1	68*
Cc1cc(C)nc(SCC(=O)OCN2C(=O)c3ccccc3C2=O)n1	67*
Oc1ccccc1/C=N/Nc1nc2ccccc2o1	-41
CC(=O)Nc1ccc2c(CSc3nncs3)cc(=O)oc2c1	-47
Cc1ccc2oc(Nc3nc(C)c(C)c(C)n3)nc2c1	-41
CCCC1S/C(=N/N=C/c2ccc(C)cc2)N(Cc2ccc(OC)cc2)C1=O (centres undefined)	-40
COC(=O)[C@]1(Cc2ccccc2)N=C(c2ccc(OCCCO)cc2)O[C@@H]1c1ccccc1CN=[N+]=[N-]	101*
Cc1noc(C)c1NC(=O)N[C@H]1C=C[C@H](CC(=O)NCc2ccc(Cl)c(Cl)c2)O[C@H]1CO	-49
CC(C)c1ccc(NC(=O)c2n[nH]c(=O)c3ccccc23)cc1	-108
NC(=O)c1ccccc1NC(=O)/C=C/C(=O)O	62*
Nc1nn(-c2ccccc2)nc1C(=O)OCc1ccccc1	-72
O=C(NC[C@@H]1N[C@@H](CO)[C@H]1c1ccc(C2=CCCCC2)cc1)c1ccc(F)cc1	66*
Cc1ccc(NC(=O)CC2=NC(=O)C(CC(=O)Nc3ccccc3F)S2)cc1 (centres undefined)	-50
CCOc1ccc(S(=O)(=O)N(C)C)cc1-c1nc2c(C(C)(C)C)nn(C)c2c(=O)[nH]1	-48
SMILES	PGC1a Ac signal
OC(COc1ccc(CNCCc2ccc(C(F)(F)F)cc2)cc1)CN1CCCCC1 (centres undefined)	54*
O=C(c1ccc(F)cc1)N(C(=O)c1ccc(F)cc1)c1ncccn1	-43
CC(C)(C)c1ccc(O)c(O)c1	-47
O=C(CC1S/C(=N/N=C/c2c[nH]c3ccccc23)NC1=O)Nc1ccccc1 (centres undefined)	-42
CCOc1ccc(CC(=O)Nc2ccc(NC(=O)c3ccco3)cc2)cc1OCC	133*
CC1CN(C2CCN(C(=O)c3cccc(Cl)c3)CC2)CC(C)O1 (centres undefined)	-48
COc1cnc(-c2ccccn2)nc1Sc1ccc(C)cc1	-60
CC(=O)NC(=S)Nc1ccc(NC(=O)COc2ccc(Cl)cc2Cl)cc1	76*
O=C(/C=C/c1ccccc1)CC(O)(c1ccccc1)C(F)(F)C(F)F (centres undefined)	-42
N/C(=N\OC(=O)CCCOc1ccccc1)c1ccc([N+](=O)[O-])cc1	-90
O=C(N/N=C\c1ccc([N+](=O)[O-])o1)C1COc2ccccc2O1 (centres undefined)	117*
CCCOC(=O)c1ccc(-n2nnnc2SCC(=O)N2CCCCC2)cc1	-49
COc1ccc(C(=O)Nc2cccc(S(C)(=O)=O)c2)cc1OC	-41
CCN(CC)c1ccc(S(=O)(=O)N2CCOCC2)cc1NC(=O)Cn1nc(C)c([N+](=O)[O-])c1C	-48
C[C@@H]1CN([C@H](C)CO)C(=O)CCCn2cc(nn2)CO[C@@H]1CN(C)C(=O)OCc1ccccc1	-46
COc1nc(OCCNS(=O)(=O)c2ccc(C)cc2)nc(N(C)C)n1	-52
CCCN(CCC)S(=O)(=O)c1ccc(C(=O)Nc2nnc(CSC)o2)cc1	-45
COc1cccc(-n2c(-c3cccc(S(=O)(=O)N(C)C)c3)n[nH]c2=S)c1	-56
CC(=O)c1cccc(-c2ccnc3c2CC(C(=O)NCC2CC2)O3)c1 (centres undefined)	58*
Nc1ccc(N2CCCCC2)cc1N1CCCCC1	54*
O=C(Cc1ccccc1)N1CC[C@@H]2[C@H]1c1cc(C#Cc3ccccc3)ccc1N[C@@H]2CO	64*
N#Cc1cc(Oc2cccc3cccnc23)c(-n2nnc3ccccc32)cc1C#N	139*
Cc1cc(S(=O)(=O)c2ccc([N+](=O)[O-])cn2)ccc1Br	135*
CCC(=O)N(C)C[C@@H]1Oc2ncc(C#CCc3ccccc3)cc2C(=O)N([C@H](C)CO)C[C@@H]1C	-101
Cn1nnnc1Sc1ncnc2scc(-c3ccc[nH]3)c12	91*
SMILES	PGC1a Ac signal
C/C(=N\NC(=O)c1cc(C)[nH]n1)c1ccc(-c2ccccc2)cc1	-79
O=C/C=C/c1ccc(-c2ccccc2)cc1	74*
Cc1ccc(S(=O)(=O)N/N=C/c2c[nH]c3ccccc23)cc1	-105
c1ccc(CNc2ncnc3nc[nH]c23)cc1	-45
O=C(Nc1c(Cl)ccc2nsnc12)c1ccc([N+](=O)[O-])o1	74*
O=[N+]([O-])c1cc(F)c2cccnc2c1O	-42
Cc1nc(NCCc2ccccc2)c2nnn(Cc3ccccc3Cl)c2n1	-42
O=C(COC(=O)c1ccccc1C(=O)c1ccc(Cl)c([N+](=O)[O-])c1)NC1CC1	94*
COc1cc(OC)c2c(-c3cccc(-c4cccc(C)c4)c3)cc(=O)oc2c1	60*
O=C(CSc1nc(NS(=O)(=O)c2ccccc2)cc(=O)[nH]1)Nc1ccc(F)cc1	69*
CS(=O)(=O)c1nc(-c2ccccc2)cc(C(F)(F)F)n1	-64
COc1ccc(CN(Cc2cccn2C)S(=O)(=O)c2ccccc2)cc1	-74
C[C@@H]1CN([C@H](C)CO)C(=O)CCCn2nncc2CO[C@H]1CN(C)S(=O)(=O)c1cn(C)cn1	-105
O=C(CSc1nc2ccc(Cl)cc2[nH]1)c1ccc2c(c1)OCO2	-49
COc1ccc(CCNC(=O)COc2ccc(S(=O)(=O)N3CCCC3)cc2)cc1	-48
O=CNCCc1nc2ccccc2n1CCc1ccccc1	-53
C[C@H]1CCCCO[C@H](CN(C)Cc2ccncc2)[C@@H](C)CN([C@@H](C)CO)C(=O)c2cc(NS(=O)(=O)c3ccccc3)ccc2O1	-73
CC(C)NC(=O)Nc1ccc2c(c1)C(=O)N([C@@H](C)CO)C[C@@H](C)[C@H](CN(C)C(=O)NC(C)C)OCCCC[C@@H](C)O2	-49
CCCCCC(=O)N/N=C/c1ccc([N+](=O)[O-])o1	105*
CN(C)c1ccc(/C=N/N=C2/NC(=O)/C(=C/c3ccc([N+](=O)[O-])cc3)S2)cc1	81*
CN(C)c1ncnc2c1ccn2C1OC(CO)C(O)C1O (centres undefined)	-52
COc1ccc(S(=O)(=O)N(C)C[C@@H]2Oc3ccc(NS(=O)(=O)c4cn(C)cn4)cc3C(=O)N([C@H](C)CO)C[C@@H]2C)cc1	-53
